ChEMBL document CHEMBL4382292, “Discovery of a Novel cGAMP Competitive Ligand of the Inactive Form of STING” (ACS Med Chem Lett, 2019)
In brackets after ≈: the same amount, converted by molar mass.

Experiments:
[1] = Clearance in rat at 0.5 mg/kg, iv or 1 mg/kg, po; format: ADME, organism-based; settings: in vivo
Method in brief: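 Rat dosed iv at 0.5 mpk or po at 1 mpk, each as a solution in PEG400/H2O (60:40 (v/v)).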

[2] = Intrinsic clearance in rat hepatocytes after 120 mins by LC-MS/MS analysis; format: ADME, cell-based, Hepatocyte; settings: read-out: CLH
[3] = Intrinsic clearance in human hepatocytes after 120 mins by LC-MS/MS analysis; format: ADME, cell-based, Hepatocyte; settings: read-out: CLH
[4] = Solubility of the compound in FaSSIF solution at 100 uM after overnight incubation by UPLC/DAD analysis; format: physicochemical
[5] = Apparent permeability in MDCK cells; format: ADME, cell-based, Canis lupus familiaris; settings: dog
[6] = molecular target: Stimulator of interferon genes protein (Homo sapiens, UniProt Q86WV6); assay: Displacement of [3H]cGAMP from full length human HAQ STING expressed in Trichopulsia ni membranes preincubated for 30 mins followed by [3H]cGAMP addition and measured after 60 mins by scintillation counting method; format: cell membranes
Sequence of Stimulator of interferon genes protein (Q86WV6 whole entry, looked up): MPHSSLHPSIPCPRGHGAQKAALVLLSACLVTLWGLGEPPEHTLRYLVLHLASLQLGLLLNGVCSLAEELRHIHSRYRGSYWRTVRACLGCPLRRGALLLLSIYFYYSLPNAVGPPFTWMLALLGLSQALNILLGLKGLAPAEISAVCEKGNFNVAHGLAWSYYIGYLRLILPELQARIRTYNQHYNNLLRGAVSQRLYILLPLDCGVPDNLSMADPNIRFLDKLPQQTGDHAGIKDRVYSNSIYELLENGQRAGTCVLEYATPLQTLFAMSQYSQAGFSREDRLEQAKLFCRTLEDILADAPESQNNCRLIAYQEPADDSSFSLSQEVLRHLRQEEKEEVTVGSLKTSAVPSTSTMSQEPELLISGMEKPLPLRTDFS

Row | SMILES | clearance [1] [mL/min/kg] | CLint scaled [2] [mL/min/kg] | CLint scaled [3] [mL/min/kg] | solubility at 100 µM [4] [µM] | Papp [5] [×10⁻⁶ cm/s] | IC50 [6] [µM]
1 | CC(C)(C)c1ccc(N2C(=O)c3ccccc3[C@H](C(=O)O)[C@H]2c2ccc3c(c2)OCCO3)cc1Cl | 38 | 158 | 28 | 151 (≈ 74.3 µg/mL) | 9 | –
2 | CC(C)(C)c1ccc(N2C(=O)c3cc(F)ccc3[C@H](CC(=O)O)[C@H]2c2ccc3c(c2)OCCO3)cc1Cl | 45 | 240 | 31 | 187 (≈ 98 µg/mL) | 18 | –
3 | O=C(O)[C@H]1c2ccccc2C(=O)N(c2ccc3c(c2)CCC3)[C@@H]1c1ccc(Oc2ccccc2)cc1 (racemic) | – | – | – | – | – | > 20
4 | N#Cc1ccc([C@@H]2[C@@H](C(=O)O)c3ccccc3C(=O)N2c2ccc3c(c2)CCC3)cc1 (racemic) | – | – | – | – | – | > 20

Continued, values first:

Row | clearance [1] [mL/min/kg] | CLint scaled [2] [mL/min/kg] | CLint scaled [3] [mL/min/kg] | solubility at 100 µM [4] [µM] | Papp [5] [×10⁻⁶ cm/s] | IC50 [6] [µM] | SMILES
5 | – | – | – | – | – | > 20 | O=C(O)[C@H]1c2ccccc2C(=O)N(c2ccc3c(c2)CCC3)[C@@H]1c1ccc2c(c1)OC(F)(F)O2 (racemic)
6 | – | – | – | – | – | > 20 | CC(C)c1ccc(N2C(=O)c3ccccc3[C@H](C(=O)O)[C@H]2c2ccc3ccccc3c2)cc1 (racemic)
7 | – | – | – | – | – | > 20 | CN(C)c1ccc([C@@H]2[C@@H](C(=O)O)c3ccccc3C(=O)N2c2ccc3c(c2)CCC3)cc1 (racemic)
